Experimental data taken from ChEMBL document CHEMBL1143581, “Cationic chalcone antibiotics. Design, synthesis, and mechanism of action” (2005).
Converted amounts (≈) assume the structure as drawn. The source made the active and inactive calls. The calls are words filed in the database; no cut-off is given here.

Experiments:
[1] = tested on: Enterococcus faecium; assay: Minimum inhibitory concentration against Enterococcus faecium […]; assay type: functional
[2] = tested on: Staphylococcus aureus; assay: Minimum inhibitory concentration against Staphylococcus aureus ATCC 33591 (resistant to methicillin); assay type: functional
[3] = tested on: Escherichia coli; assay: Minimum inhibitory concentration against Escherichia coli ATCC 25922; assay type: functional
Outline: (§1)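 Broth microdilution per NCCLS in Mueller-Hinton medium, run in triplicate, with an added uninoculated compound dilution series in case of precipitation. MIC read as the lowest concentration preventing visible growth; reported values are the mean of three experiments.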

[4] = tested on: Enterococcus faecium; assay: Minimum inhibitory concentration against Enterococcus faecium 17501 (vancomycin-resistant clinical isolate); assay type: functional
[5] = Percent lysis of human erythrocytes after exposed to test compound was measured as hemolysis; assay type: functional
[6] = tested on: Staphylococcus aureus; assay: Effect on bacterial membrane integrity was determined by using SYTO9 green fluorescent […]; assay type: functional, Bacteria
Outline: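 Incubated 15 min at 37 °C with agitation, then resuspended to OD600 ~0.4 and stained with BacLight (SYTO-9/propidium iodide) 15 min dark. Excitation 485 nm, emission 530/630 nm; green/red ratio normalized to untreated control.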

[7] = tested on: Escherichia coli; assay: Minimum inhibitory concentration against Escherichia coli ATCC 25922; NA=not active; assay type: functional, organism-based
[8] = tested on: Enterococcus faecium; assay: Minimum inhibitory concentration against Enterococcus faecium […]; NA=not active; assay type: functional, organism-based; outline: as §1
[9] = tested on: Enterococcus faecium; assay: Minimum inhibitory concentration against Enterococcus faecium 17501 (vancomycin-resistant clinical isolate); NA=not active; assay type: functional, organism-based
[10] = tested on: Staphylococcus aureus; assay: Minimum inhibitory concentration against Staphylococcus aureus ATCC 33591 (resistant to methicillin); NA=not active; assay type: functional, organism-based

## Cc1cc(C)cc(-c2ccc(OCCN(C)C)c(/C=C/C(=O)c3cccc(NCCN(C)C)c3)c2)c1
[1]
  MIC: 10 µM (≈ 4.86 µg/mL)
[2]
  MIC: 5 µM (≈ 2.43 µg/mL)
[3]
  MIC: 20 µM (≈ 9.71 µg/mL)
[4]
  MIC: 10 µM (≈ 4.86 µg/mL)

## CCCCN(CCCC)c1ccc(/C=C/C(=O)c2ccc(NCCN(C)C)cc2)cc1
[1]
  MIC: 10 µM (≈ 4.22 µg/mL)
[2]
  MIC: 10 µM (≈ 4.22 µg/mL)
[4]
  MIC: 10 µM (≈ 4.22 µg/mL)

## Cc1cc(C)cc(-c2ccc(N3CCN(C)CC3)c(/C=C/C(=O)c3cccc(NCCN(C)C)c3)c2)c1
[1]
  MIC: 5 µM (≈ 2.48 µg/mL)
[2]
  MIC: 5 µM (≈ 2.48 µg/mL)
[3]
  MIC: 10 µM (≈ 4.97 µg/mL)
[4]
  MIC: 5 µM (≈ 2.48 µg/mL)

## COc1ccc(C(=O)/C=C/c2cc(-c3cc(C)cc(C)c3)ccc2OCCN(C)C)c(CN(C)C)c1
[5]
  Hemolysis: <1%
[1]
  MIC: 5 µM (≈ 2.43 µg/mL)
[6]
  Membrane integrity: 2%
[2]
  MIC: 5 µM (≈ 2.43 µg/mL)
[3]
  MIC: 75 µM (≈ 36.5 µg/mL)
[4]
  MIC: 5 µM (≈ 2.43 µg/mL)

## C=CC(C)(C)c1cc(/C=C/C(=O)c2ccc(O)cc2)c(OC)cc1O [LICOAGROCHACONE A]
[5]
  Hemolysis: 100%
[1]
  MIC: 75 µM (≈ 25.4 µg/mL)
[6]
  Membrane integrity: 0%
[2]
  MIC: 40 µM (≈ 13.5 µg/mL)
[4]
  MIC: 40 µM (≈ 13.5 µg/mL)

## CN(C)CCNc1cccc(C(=O)/C=C/c2cc(-c3ccccc3)cc(N3CCN(C)CC3)c2)c1
[1]
  MIC: 40 µM (≈ 18.7 µg/mL)
[2]
  MIC: 20 µM (≈ 9.37 µg/mL)
[3]
  MIC: 75 µM (≈ 35.1 µg/mL)
[4]
  MIC: 40 µM (≈ 18.7 µg/mL)

## COc1ccc(C(=O)/C=C/c2cc(-c3cc(C)cc(C)c3)ccc2OCCN(C)C)c(F)c1
[1]
  MIC: 5 µM (≈ 2.24 µg/mL)
[2]
  MIC: 5 µM (≈ 2.24 µg/mL)
[4]
  MIC: 5 µM (≈ 2.24 µg/mL)

## COc1ccc(C(=O)/C=C/c2cc(-c3ccccc3OC)ccc2N2CCN(C)CC2)c(F)c1
[5]
  Hemolysis: 80%
[1]
  MIC: 20 µM (≈ 9.21 µg/mL)
[6]
  Membrane integrity: 0%
[2]
  MIC: 10 µM (≈ 4.61 µg/mL)
[4]
  MIC: 10 µM (≈ 4.61 µg/mL)

## COc1ccc(C(=O)/C=C/c2cc(-c3ccccc3OC)ccc2OCCN(C)C)c(F)c1
[1]
  MIC: 10 µM (≈ 4.5 µg/mL)
[2]
  MIC: 10 µM (≈ 4.5 µg/mL)
[4]
  MIC: 10 µM (≈ 4.5 µg/mL)

## CN(C)CCNc1ccc(C(=O)/C=C/c2cccc(Oc3ccccc3)c2)cc1
[1]
  MIC: 5 µM (≈ 1.93 µg/mL)
[2]
  MIC: 20 µM (≈ 7.73 µg/mL)
[4]
  MIC: 20 µM (≈ 7.73 µg/mL)

## Cc1cc(C)cc(-c2ccc(OCCN(C)C)c(/C=C/C(=O)c3cccc(OCCN(C)C)c3)c2)c1
[1]
  MIC: 10 µM (≈ 4.87 µg/mL)
[2]
  MIC: 5 µM (≈ 2.43 µg/mL)
[3]
  MIC: 20 µM (≈ 9.73 µg/mL)
[4]
  MIC: 10 µM (≈ 4.87 µg/mL)

## COc1ccc(C(=O)/C=C/c2cc(-c3cccnc3)ccc2N2CCN(C)CC2)c(F)c1
[1]
  MIC: 75 µM (≈ 32.4 µg/mL)
[2]
  MIC: 75 µM (≈ 32.4 µg/mL)
[4]
  MIC: 75 µM (≈ 32.4 µg/mL)

## CN(C)CCNc1cccc(C(=O)/C=C/c2cc(N3CCN(C)CC3)ccc2-c2ccccc2)c1
[1]
  MIC: 75 µM (≈ 35.1 µg/mL)
[2]
  MIC: 75 µM (≈ 35.1 µg/mL)
[7]
  MIC: inactive
[4]
  MIC: 75 µM (≈ 35.1 µg/mL)

## Cc1cc(C)cc(-c2ccc(OCCN(C)C)c(/C=C/C(=O)c3ccccc3NCCN(C)C)c2)c1
[1]
  MIC: 10 µM (≈ 4.86 µg/mL)
[2]
  MIC: 10 µM (≈ 4.86 µg/mL)
[3]
  MIC: 10 µM (≈ 4.86 µg/mL)
[4]
  MIC: 10 µM (≈ 4.86 µg/mL)

## Cc1cc(C)cc(-c2ccc(OCCN(C)C)c(/C=C/C(=O)c3ccc(N)cc3)c2)c1
[1]
  MIC: 20 µM (≈ 8.29 µg/mL)
[2]
  MIC: 10 µM (≈ 4.15 µg/mL)
[7]
  MIC: inactive
[4]
  MIC: 10 µM (≈ 4.15 µg/mL)

## COc1ccc(C(=O)/C=C/c2cc(-c3ccccc3)ccc2CN(C)C)c(F)c1
[1]
  MIC: 150 µM (≈ 58.4 µg/mL)
[2]
  MIC: 150 µM (≈ 58.4 µg/mL)
[4]
  MIC: 150 µM (≈ 58.4 µg/mL)

## COc1ccc(C(=O)/C=C/c2cc(-c3cc(C)cc(C)c3)ccc2OCC[N+](C)(C)C)c(C[N+](C)(C)C)c1
[2]
  MIC: 10 µM

## COc1ccc(C(=O)/C=C/c2cc(C(C)(C)C)ccc2OCCN(C)C)c(F)c1
[1]
  MIC: 20 µM (≈ 7.99 µg/mL)
[2]
  MIC: 10 µM (≈ 4 µg/mL)
[4]
  MIC: 20 µM (≈ 7.99 µg/mL)

## COc1ccc(C(=O)/C=C/c2cc(-c3ccccc3OC)ccc2N2CCN(C(C)=O)CC2)c(F)c1
[8]
  MIC: inactive
[9]
  MIC: inactive
[10]
  MIC: inactive

## Cc1cc(C)cc(-c2ccc(OCCN(C)C)c(/C=C/C(=O)c3ccccc3CN(C)C)c2)c1
[1]
  MIC: 5 µM (≈ 2.28 µg/mL)
[2]
  MIC: 10 µM (≈ 4.57 µg/mL)
[3]
  MIC: 75 µM (≈ 34.2 µg/mL)
[4]
  MIC: 10 µM (≈ 4.57 µg/mL)

## CN(C)Cc1ccc(C(=O)/C=C/c2ccc(Cl)cc2Cl)cc1
[1]
  MIC: 75 µM (≈ 25.1 µg/mL)
[2]
  MIC: 40 µM (≈ 13.4 µg/mL)
[4]
  MIC: 40 µM (≈ 13.4 µg/mL)

## COc1ccc(C(=O)/C=C/c2cc(-c3ccccc3OC)ccc2N2CCCN(C)CC2)c(F)c1
[1]
  MIC: 20 µM (≈ 9.49 µg/mL)
[2]
  MIC: 10 µM (≈ 4.75 µg/mL)
[4]
  MIC: 10 µM (≈ 4.75 µg/mL)

## COc1ccc(C(=O)/C=C/c2ccccc2OCCN(C)C)c(F)c1
[1]
  MIC: 300 µM (≈ 103 µg/mL)
[2]
  MIC: 300 µM (≈ 103 µg/mL)
[4]
  MIC: 300 µM (≈ 103 µg/mL)

## COc1ccc(C(=O)/C=C/c2cc(-c3cccc(CO)c3)ccc2N2CCN(C)CC2)c(F)c1
[8]
  MIC: inactive
[9]
  MIC: inactive
[10]
  MIC: inactive

## C[N+](C)(C)CCOc1ccc(C(=O)/C=C/c2ccc(Cl)cc2Cl)cc1
[2]
  MIC: 40 µM

## CN(C)CCNc1ccc(C(=O)/C=C/c2ccc(Cl)cc2Cl)cc1
[1]
  MIC: 40 µM (≈ 14.5 µg/mL)
[2]
  MIC: 40 µM (≈ 14.5 µg/mL)
[4]
  MIC: 40 µM (≈ 14.5 µg/mL)

## CN(C)CCNc1ccc(C(=O)/C=C/c2ccccc2)cc1
[8]
  MIC: inactive
[9]
  MIC: inactive
[2]
  MIC: 300 µM (≈ 88.3 µg/mL)
